Assay results taken from ChEMBL document CHEMBL1147067, “Inhibitors of metabolism rescue cell death in Huntington's disease models” (Proc Natl Acad Sci U S A, 2007).
Activity calls are given as the source filed them. No cut-off for these calls is given here.

How the values were obtained:
Rattus norvegicus [1] = species: Rattus norvegicus; assay: Activation of AKT in rat striatal neuronal N548 mutant cells at 50 uM by Western blotting
Method in brief: (§1)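 N548 mutant htt-expressing striatal cells were treated with compound or vehicle (0.1% DMSO) in serum-deprived medium (0.5% FCS, 39°C) or in 10% serum medium. Lysates were Western blotted with phospho-specific antibodies against AKT Ser473, AKT Thr308 and ERK Thr202/Tyr204. Total AKT, total ERK and tubulin served as controls. The concentration series was read at 8 h.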

Rattus norvegicus [2] = species: Rattus norvegicus; assay: Activation of ERK in […] rat striatal neuronal N548 mutant cells at 10 uM after 6 hrs by Western blotting; settings: 50 uM, in the assay text read “50 uM” for “10 uM”
Method in brief: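 N548 mutant htt-expressing striatal cells were exposed to compound or vehicle (0.1% DMSO) in serum-deprived medium (0.5% FCS, 39°C). Lysates were analysed by Western blotting with a phospho-specific antibody against threonine 202/tyrosine 204 ERK. Total ERK and tubulin served as controls.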

Drosophila [3] = assay: Cell death rescue of neuronal cells in drosophila Huntington's disease model; assay type: functional, organism-based
Method in brief: (§2)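 Flies of Drosophila HD strain 8534, which express human htt 1–170 with 120Q in the eye, were fed compound mixed into food (renewed every 2 days) or vehicle (0.1% DMSO) at 25°C. Rhabdomeres per ommatidium were counted by the pseudopupil technique at 9 days post-eclosion, blinded, with equal numbers of males and females. 8–10 flies per treatment, 35 ommatidia each; Student's t test.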

[4] = Toxicity in rat striatal neuronal N548 mutant cells; settings: read-out: TC50 (the source's name)
[5] = Cell death rescue in rat striatal neuron N548 mutant cells relative to rotenone; assay type: functional
[6] = Cell death rescue in rat striatal neuron N548 mutant cells; assay type: functional
Caenorhabditis elegans [7] = assay: Toxicity in Caenorhabditis elegans Huntington's disease model; assay type: organism-based; settings: for TC50: caenorhabditis elegans, in vivo
Drosophila [8] = assay: Toxicity in drosophila Huntington's disease model; assay type: organism-based; settings: in vivo
Caenorhabditis elegans [9] = assay: Cell death rescue of ASH neuronal cells in Caenorhabditis elegans Huntington's disease model; assay type: functional, organism-based
Method in brief: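 pqe-1;Htn-Q150 C. elegans L1 larvae, which express human htt 1–171 with 150Q in ASH neurons, were kept at 15°C in liquid S medium with E. coli OP50 and compound or DMSO (1.5%). A starvation variant used L1-arrested larvae without food at 25°C. ASH survival was scored as GFP fluorescence in live animals, 100 neurons in more than 50 animals per treatment per time point.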

Rattus norvegicus [10] = species: Rattus norvegicus; assay: Cell death rescue in rat striatal neuronal N548 mutant cells at 10 uM after 2 days by calcein acetoxymethyl ester assay in presence of LY-294002; assay type: functional
Rattus norvegicus [11] = species: Rattus norvegicus; assay: Cell death rescue in rat striatal neuronal N548 mutant cells at 10 uM after 2 days by calcein acetoxymethyl ester assay in presence of U0126; assay type: functional
Rattus norvegicus [12] = species: Rattus norvegicus; assay: Cell death rescue in rat striatal neuronal N548 mutant cells by calcein acetoxymethyl ester assay; assay type: functional
Method in brief: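 N548 mutant cells in serum-deprived medium (0.5% FCS, 39°C) were treated across a dose range. Viability was read by calcein acetoxymethyl ester fluorescence and expressed as fold increase over DMSO-treated cells. Triplicate wells, mean ± SD.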

Rattus norvegicus [13] = species: Rattus norvegicus; assay: Cell death rescue in rat striatal neuronal N548 mutant cells analysed every day for 7 days at 10 uM by trypan blue dye-exclusion assay; assay type: functional
Method in brief: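 Death was induced in N548 mutant cells by switching to 0.5% FCS medium at 39°C, with compound or DMSO present. Viability was measured daily for 7 days by automated trypan blue (0.4%) dye exclusion, counting at least 200 cells per sample and reporting % trypan blue-negative cells. Two independent experiments were run, each in duplicate.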

[14] = Decrease in htt expression in rat striatal neuron N548 mutant cells assessed as visible htt aggregation after 12 hrs by Western blotting; assay type: functional; set-up: scale not given: the % may be the effect or the level left
Drosophila [15] = assay: Decrease in rhabdomere degeneration in Drosophila photoreceptor assessed as number of rhabdomeres per ommatidium at day 9; assay type: functional, organism-based; method in brief: as §2
Rattus norvegicus [16] = species: Rattus norvegicus; assay: Suppression of cell death in rat striatal neuronal N548 mutant cells assessed as suppression of caspase 3 activation by Western blotting; assay type: functional
Method in brief: (§3)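 Serum-deprived N548 mutant cells (0.5% FCS, 39°C) were treated with compound or DMSO. Cleaved active caspase 3 and caspase 7 fragments were detected by Western blotting, with tubulin as loading control.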

Rattus norvegicus [17] = species: Rattus norvegicus; assay: Suppression of cell death in rat striatal neuronal N548 mutant cells assessed as suppression of caspase 7 activation by Western blotting; assay type: functional; method in brief: as §3
Rattus norvegicus [18] = species: Rattus norvegicus; assay: Decrease in ATP levels in rat striatal neuronal N548 mutant cells after 8 hrs in serum-deprived medium by luminescence-based assay in presence of glucose; assay type: functional
Method in brief: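 N548 mutant cells were plated at 10^5 cells per 60-mm dish, treated, and after 8 h in serum-deprived medium were lysed. Total ATP was measured by luciferase luminescence (12 s integration), normalized to cell number, and expressed relative to untreated cells at 0 h (100%). Triplicate, mean ± SD.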

Rattus norvegicus [19] = species: Rattus norvegicus; assay: Activation of ERK in rat striatal neuronal N548 mutant cells at 10 uM by Western blotting; method in brief: as §1
Rattus norvegicus [20] = species: Rattus norvegicus; assay: Activation of AKT in rat striatal neuronal N548 mutant cells at 10 uM by Western blotting; method in brief: as §1
[21] = target: Tyrosine-protein kinase JAK2 (Rattus norvegicus) (UniProt Q62689); assay: Activation of JAK2 in rat striatal neuronal N548 mutant cells
Rattus norvegicus [22] = species: Rattus norvegicus; assay: Activation of NF-kappaB in rat striatal neuronal N548 mutant cells
[23] = target: MAP kinase p38 (Homo sapiens) (UniProt O15264+Q15759+Q16539+P53778); assay: Activation of p38 MAPK in rat striatal neuronal N548 mutant cells
[24] = target: Glycogen synthase kinase-3 alpha (Rattus norvegicus) (UniProt P18265); assay: Activation of GSKalpha in rat striatal neuronal N548 mutant cells
[25] = target: Glycogen synthase kinase-3 beta (Rattus norvegicus) (UniProt P18266); assay: Activation of GSKbeta in rat striatal neuronal N548 mutant cells
Rattus norvegicus [26] = species: Rattus norvegicus; assay: Activation of ERK in rat striatal neuronal N548 mutant cells after 8 hrs by Western blotting; method in brief: as §1
Rattus norvegicus [27] = species: Rattus norvegicus; assay: Activation of AKT in rat striatal neuronal N548 mutant cells after 8 hrs by Western blotting; method in brief: as §1
Rattus norvegicus [28] = species: Rattus norvegicus; assay: Activation of ERK in rat striatal neuronal N548 mutant cells at 50 uM by Western blotting; method in brief: as §1
Rattus norvegicus [29] = species: Rattus norvegicus; assay: Activation of AKT in DNA-deficient rat striatal neuronal N548 mutant cells at 10 uM after 6 hrs by Western blotting
Rattus norvegicus [30] = species: Rattus norvegicus; assay: Cell death rescue in DNA-deficient rat striatal neuronal N548 mutant cells at 10 uM; assay type: functional

Glycogen synthase kinase-3 alpha (Rattus norvegicus), sequence (P18265 whole entry): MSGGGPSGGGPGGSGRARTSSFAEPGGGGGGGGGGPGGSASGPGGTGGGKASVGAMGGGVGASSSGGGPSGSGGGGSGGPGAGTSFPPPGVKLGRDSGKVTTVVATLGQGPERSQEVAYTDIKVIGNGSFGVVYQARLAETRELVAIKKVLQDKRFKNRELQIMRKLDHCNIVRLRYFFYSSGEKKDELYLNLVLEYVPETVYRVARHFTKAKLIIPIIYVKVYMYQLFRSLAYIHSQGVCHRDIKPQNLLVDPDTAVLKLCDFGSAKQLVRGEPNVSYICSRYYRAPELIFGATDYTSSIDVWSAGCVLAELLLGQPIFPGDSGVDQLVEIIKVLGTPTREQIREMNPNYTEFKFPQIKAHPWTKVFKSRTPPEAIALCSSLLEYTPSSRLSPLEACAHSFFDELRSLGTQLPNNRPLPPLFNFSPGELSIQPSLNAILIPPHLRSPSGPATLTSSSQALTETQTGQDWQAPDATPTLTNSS
Glycogen synthase kinase-3 beta (Rattus norvegicus), sequence (P18266 whole entry, looked up): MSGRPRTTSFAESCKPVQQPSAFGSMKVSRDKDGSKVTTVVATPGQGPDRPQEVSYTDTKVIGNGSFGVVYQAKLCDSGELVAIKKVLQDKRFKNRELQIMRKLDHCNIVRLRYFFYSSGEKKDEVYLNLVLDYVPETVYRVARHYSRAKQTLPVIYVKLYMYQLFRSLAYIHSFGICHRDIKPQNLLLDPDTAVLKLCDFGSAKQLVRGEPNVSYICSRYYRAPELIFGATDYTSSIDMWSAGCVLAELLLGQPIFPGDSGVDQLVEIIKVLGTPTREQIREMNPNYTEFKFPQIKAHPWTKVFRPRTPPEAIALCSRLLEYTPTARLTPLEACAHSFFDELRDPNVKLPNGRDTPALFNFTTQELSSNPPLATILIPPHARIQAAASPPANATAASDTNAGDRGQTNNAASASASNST
Tyrosine-protein kinase JAK2 (Rattus norvegicus), sequence (Q62689 whole entry): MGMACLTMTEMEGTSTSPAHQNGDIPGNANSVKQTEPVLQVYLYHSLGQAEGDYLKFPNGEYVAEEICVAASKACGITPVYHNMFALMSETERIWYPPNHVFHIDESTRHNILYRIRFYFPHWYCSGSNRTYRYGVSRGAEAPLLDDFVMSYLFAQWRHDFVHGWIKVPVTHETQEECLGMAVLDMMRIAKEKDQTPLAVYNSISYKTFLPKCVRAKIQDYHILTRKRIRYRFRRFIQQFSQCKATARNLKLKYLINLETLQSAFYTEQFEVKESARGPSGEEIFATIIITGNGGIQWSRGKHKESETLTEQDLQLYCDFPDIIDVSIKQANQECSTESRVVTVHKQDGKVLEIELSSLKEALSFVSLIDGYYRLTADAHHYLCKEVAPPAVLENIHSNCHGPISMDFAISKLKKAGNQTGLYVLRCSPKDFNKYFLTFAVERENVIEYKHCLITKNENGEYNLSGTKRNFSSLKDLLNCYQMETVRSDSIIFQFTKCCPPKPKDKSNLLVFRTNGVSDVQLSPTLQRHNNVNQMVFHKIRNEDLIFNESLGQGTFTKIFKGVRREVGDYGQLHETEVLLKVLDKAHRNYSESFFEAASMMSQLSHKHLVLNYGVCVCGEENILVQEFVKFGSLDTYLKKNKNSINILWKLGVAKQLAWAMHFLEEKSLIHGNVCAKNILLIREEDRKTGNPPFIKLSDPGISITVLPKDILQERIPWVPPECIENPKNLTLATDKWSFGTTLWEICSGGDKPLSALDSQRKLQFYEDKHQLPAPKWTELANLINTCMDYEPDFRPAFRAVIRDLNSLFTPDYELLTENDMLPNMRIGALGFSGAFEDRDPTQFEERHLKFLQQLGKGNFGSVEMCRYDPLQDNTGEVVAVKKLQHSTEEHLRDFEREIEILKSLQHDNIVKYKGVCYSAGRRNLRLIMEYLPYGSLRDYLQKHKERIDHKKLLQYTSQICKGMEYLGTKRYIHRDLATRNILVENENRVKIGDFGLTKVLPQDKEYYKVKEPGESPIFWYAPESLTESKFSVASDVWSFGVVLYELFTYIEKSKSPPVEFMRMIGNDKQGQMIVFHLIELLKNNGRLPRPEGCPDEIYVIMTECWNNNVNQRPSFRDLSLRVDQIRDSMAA

## CC(C)(C)OC(=O)N[C@@H](CC(=O)O)C(=O)CF
Rattus norvegicus [1]
  Activity: Active
Rattus norvegicus [2]
  Activity: Active

## O=[N+]([O-])c1ccc(O)c([N+](=O)[O-])c1 [2,4-DINITROPHENOL]
Drosophila [3]
  EC50: 1250 µM
[4]
  CC50: 16000 µM
[5]
  Activity: 1
[6]
  EC50: 200 µM
Caenorhabditis elegans [7]
  TC50: 2000 µM
Drosophila [8]
  TC50: 10000 µM
Caenorhabditis elegans [9]
  EC50: 700 µM

## C=C(C)[C@H]1Cc2c(ccc3c2O[C@@H]2COc4cc(OC)c(OC)cc4[C@@H]2C3=O)O1 [ROTENONE]
Rattus norvegicus [10]
  Activity: inactive
Rattus norvegicus [11]
  Activity: inactive
Drosophila [3]
  EC50: 10 µM
[4]
  CC50: 40 µM
Rattus norvegicus [12]
  Activity: Active
Rattus norvegicus [13]
  Activity: Active
[14]
  Activity: < 1%
[6]
  EC50: 0.5 µM
Caenorhabditis elegans [7]; Caenorhabditis elegans
  EC50: 2 µM
Caenorhabditis elegans [7]
  TC50: 16 µM
Drosophila [8]
  TC50: 50 µM
Caenorhabditis elegans [9]
  EC50: 2 µM
Drosophila [15]
  Activity: Active
Rattus norvegicus [16]
  Activity: Active
Rattus norvegicus [17]
  Activity: Active
Rattus norvegicus [18]
  Activity: inactive
Rattus norvegicus [19]
  Activity: Active
Rattus norvegicus [20]
  Activity: Active
[21]
  Activity: inactive
Rattus norvegicus [22]
  Activity: inactive
[23]
  Activity: inactive
[24]
  Activity: inactive
[25]
  Activity: inactive
Rattus norvegicus [26]
  Activity: Dose-dependent effect
Rattus norvegicus [27]
  Activity: Dose-dependent effect
Rattus norvegicus [28]
  Activity: Active
Rattus norvegicus [1]
  Activity: Active
Rattus norvegicus [29]
  Activity: Active
Rattus norvegicus [30]
  Activity: Active

## [F-].[Na+] [SODIUM FLUORIDE]
[4]
  CC50: 10000 µM
[5]
  Activity: 0.6
[6]
  EC50: 2000 µM
